Tests used:
[1] = target: Muscarinic acetylcholine receptor M3 (Rattus norvegicus) (UniProt P08483); assay: Positive allosteric modulation of muscarinic acetylcholine receptor M3 in Sprague-Dawley rat urinary bladder assessed as increase in 8 Hz electrical field stimulation-induced bladder contraction by measuring tension of isolated bladder contraction at 3 uM (reference value: 2.21 +/- 0.26 g)
Summary of the method: (§1)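 Female Sprague-Dawley rats, 9–10 weeks old. Longitudinal bladder strips (~10×2 mm) in Krebs at 37°C, gassed with 95% O2/5% CO2. EFS at 8 Hz, 10 s trains, 0.3 ms pulses, voltage set to give about half-maximal response. Drug added cumulatively at 1, 3 and 10 μM, 10 stimulations per concentration. Contraction = peak minus basal tone, averaged over the last 3 contractions and compared with pre-drug value (n=7).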

[2] = Oral bioavailability in Crl:CD(SD) rat at 1 mg/kg measured up to 24 hrs by LC-MS/MS analysis; type: ADME, organism-based; settings: in vivo
Summary of the method: (§2)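 Male Crl:CD(SD) rats, 8 weeks old, food deprived (n=4); iv 0.3 mg/kg or po 1 mg/kg in DMF/propylene glycol/water for injection (1/1/8) containing 1 M NaOH (2 equivalents). Plasma sampled to 24 h, assayed by validated LC-MS/MS. Parameters from each animal by noncompartmental analysis, reported as means.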

[3] = Half life in Crl:CD(SD) rat at 0.3 mg/kg, iv measured up to 24 hrs by LC-MS/MS analysis; type: ADME, organism-based; settings: in vivo; summary of the method: as §2
[4] = target: T1, Muscarinic acetylcholine receptor M4 (Homo sapiens) (UniProt P08173); assay: Positive allosteric modulation of recombinant human muscarinic acetylcholine receptor M4 expressed in CHOK1 cells coexpressing G-alpha16 assessed as increase in carbachol-induced intracellular calcium flux at 10 uM preincubated for 5 mins followed by carbachol addition by Fluo4-AM dye based FLIPR assay relative to carbachol; type: functional, cell-based; settings: CHO-K1
T1 sequence (whole entry): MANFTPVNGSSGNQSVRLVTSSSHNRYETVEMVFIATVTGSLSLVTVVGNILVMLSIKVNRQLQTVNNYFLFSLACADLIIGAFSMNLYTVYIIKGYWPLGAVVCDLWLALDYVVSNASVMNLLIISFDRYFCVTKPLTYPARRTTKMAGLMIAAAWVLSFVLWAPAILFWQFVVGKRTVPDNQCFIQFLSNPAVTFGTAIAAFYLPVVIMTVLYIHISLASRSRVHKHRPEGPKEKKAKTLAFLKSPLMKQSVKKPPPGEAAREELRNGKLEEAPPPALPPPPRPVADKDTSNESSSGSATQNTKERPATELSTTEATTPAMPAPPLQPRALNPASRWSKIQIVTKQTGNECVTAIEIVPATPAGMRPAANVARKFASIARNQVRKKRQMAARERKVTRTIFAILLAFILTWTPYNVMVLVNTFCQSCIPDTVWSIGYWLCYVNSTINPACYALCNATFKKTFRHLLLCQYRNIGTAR
Summary of the method: (§3)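 CHO-K1 cells stably expressing human or rat M1–M5; M2 and M4 lines also co-express human Gα16. Cells loaded with 3.1 μM Fluo-4 AM in HBSS/20 mM HEPES pH 7.5/BSA/2.5 mM probenecid for ~2 h at room temperature. Test substance at 10 μM final, then carbachol (0.0024 nM–100 μM) ~5 min later; Ca2+ read by FLIPR Tetra. Fold shift = carbachol EC50 without / with test substance, from logistic fits.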

[5] = AUCinfinity in Crl:CD(SD) rat at 0.3 mg/kg, iv measured up to 24 hrs by LC-MS/MS analysis; type: ADME, organism-based; parameters: dose 0.3 mg/kg, route intravenous, time infinity; settings: in vivo; summary of the method: as §2
[6] = target: Muscarinic acetylcholine receptor M3 (Rattus norvegicus) (UniProt P08483); assay: Positive allosteric modulation of recombinant rat muscarinic acetylcholine receptor M3 expressed in CHOK1 cells assessed as increase in carbachol-induced intracellular calcium flux at 10 uM preincubated for 5 mins followed by carbachol addition by Fluo4-AM dye based FLIPR assay relative to carbachol; type: functional, cell-based; settings: CHO-K1; summary of the method: as §3
[7] = target: Muscarinic acetylcholine receptor M3 (Rattus norvegicus) (UniProt P08483); assay: Positive allosteric modulation of muscarinic acetylcholine receptor M3 in Sprague-Dawley rat urinary bladder assessed as increase in 8 Hz electrical field stimulation-induced bladder contraction by measuring tension of isolated bladder contraction at 1 uM (reference value: 2.21 +/- 0.26 g); summary of the method: as §1
[8] = Volume of distribution at steady state in Crl:CD(SD) rat at 0.3 mg/kg, iv measured up to 24 hrs by LC-MS/MS analysis; type: ADME, organism-based; settings: in vivo, read-out: Vdss; summary of the method: as §2
[9] = target: T2, Thrombopoietin receptor (Homo sapiens, UniProt P40238); assay: Agonist activity at recombinant human c-Mpl receptor transfected in BA/F3 cells assessed as increase in cell proliferation by cell counting analysis; type: cell-based; settings: baf3
T2 sequence (P40238 whole entry): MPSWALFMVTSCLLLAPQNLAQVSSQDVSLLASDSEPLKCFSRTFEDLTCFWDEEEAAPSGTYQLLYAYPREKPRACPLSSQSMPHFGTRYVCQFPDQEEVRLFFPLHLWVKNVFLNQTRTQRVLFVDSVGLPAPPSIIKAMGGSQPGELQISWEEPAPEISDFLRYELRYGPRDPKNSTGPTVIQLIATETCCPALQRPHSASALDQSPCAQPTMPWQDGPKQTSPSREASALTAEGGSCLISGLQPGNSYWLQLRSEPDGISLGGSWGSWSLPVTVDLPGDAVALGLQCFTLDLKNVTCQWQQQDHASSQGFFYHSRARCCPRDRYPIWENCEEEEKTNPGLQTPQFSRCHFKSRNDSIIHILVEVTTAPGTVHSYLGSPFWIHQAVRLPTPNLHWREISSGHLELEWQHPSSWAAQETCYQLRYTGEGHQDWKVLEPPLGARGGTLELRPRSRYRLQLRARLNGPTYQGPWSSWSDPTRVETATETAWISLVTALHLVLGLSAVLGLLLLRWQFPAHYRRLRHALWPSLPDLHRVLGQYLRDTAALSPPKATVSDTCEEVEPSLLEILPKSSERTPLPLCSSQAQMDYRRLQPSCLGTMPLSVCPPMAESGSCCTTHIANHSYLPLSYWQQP
Summary of the method: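 Ba/F3 cells stably transfected with human c-Mpl by electroporation with blasticidin selection. 1×10^4 cells/well in RPMI-1640 with 10% FBS, with test substance (100 nM to 10 μM final), overnight at 37°C in 5% CO2. Cell Counting Kit added for about 5 h, then A450 read. Scale: untreated wells 0%, reference c-Mpl agonist at 1 μM 100%. EC30 from logistic regression.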

[10] = Half life in Crl:CD(SD) rat at 1 mg/kg, po measured up to 24 hrs by LC-MS/MS analysis; type: ADME, organism-based; settings: in vivo; summary of the method: as §2
[11] = Total clearance in Crl:CD(SD) rat at 0.3 mg/kg, iv measured up to 24 hrs by LC-MS/MS analysis; type: ADME, organism-based; settings: in vivo; summary of the method: as §2
[12] = Tmax in Crl:CD(SD) rat at 1 mg/kg, po measured up to 24 hrs by LC-MS/MS analysis; type: ADME, organism-based; settings: in vivo; summary of the method: as §2

Chain of Muscarinic acetylcholine receptor M3 (Rattus norvegicus) (P08483 whole entry, looked up): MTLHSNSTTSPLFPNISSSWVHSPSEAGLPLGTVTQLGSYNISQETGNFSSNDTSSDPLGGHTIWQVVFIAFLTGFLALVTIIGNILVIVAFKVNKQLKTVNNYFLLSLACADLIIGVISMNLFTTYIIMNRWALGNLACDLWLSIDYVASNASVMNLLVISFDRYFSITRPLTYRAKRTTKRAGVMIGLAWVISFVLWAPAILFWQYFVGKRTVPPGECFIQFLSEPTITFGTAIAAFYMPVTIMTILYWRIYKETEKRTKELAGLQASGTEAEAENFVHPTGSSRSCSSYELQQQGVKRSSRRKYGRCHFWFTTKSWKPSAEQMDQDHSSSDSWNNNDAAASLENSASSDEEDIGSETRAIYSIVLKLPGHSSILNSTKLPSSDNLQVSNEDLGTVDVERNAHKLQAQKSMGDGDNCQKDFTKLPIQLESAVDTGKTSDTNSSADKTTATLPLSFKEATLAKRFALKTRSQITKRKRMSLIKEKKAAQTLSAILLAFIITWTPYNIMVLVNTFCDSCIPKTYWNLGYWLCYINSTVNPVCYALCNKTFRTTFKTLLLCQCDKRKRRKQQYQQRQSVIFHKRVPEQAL

For CC[C@@H]1CCCN1Cc1sc(NC(=O)c2cnc(N3CCC(C(=O)O)CC3)cn2)nc1-c1ccc(OC)c(C(F)(F)F)c1.Cl.Cl, the Activity [1] was 2.79 g, the bioavailability [2] was 19% and the half-life [3] was 2.43 h. For the same compound, the fold change (FC) [4] was 1, the AUC(0-inf) [5] was 330 ng·h/mL and the fold change (FC) [6] was 158. The Activity [7] was 2.34 g, the Vd [8] was 1.59 L/kg and the EC30 [9] was > 10 µM. The half-life [10] was 2.16 h, the clearance [11] was 15.3 mL/min/kg and the Tmax [12] was 0.31 h.

— ChEMBL document CHEMBL4622869, “Discovery and structure-activity relationships study of positive allosteric modulators of the M3 muscarinic acetylcholine receptor” (Bioorg Med Chem, 2020)
